Screening data from PubChem BioAssay.
Cneo AK release = causes C. neoformans cell lysis; 360,000 compounds, 0.2% hits; AID 651654; lysis activity, % at 15 µM; adenylate kinase release luminescence, 4 h; normalised: neutral wells 0, clomiphene wells 100;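 active = mean lysis activity across replicates of at least 80%, whatever share of replicates individually reach that level; inactive = mean lysis activity below 80%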
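read-out = cell lysis signal | test system = log-phase Cryptococcus neoformans yeast cells | input = cells at 5 × 10^6 per mL | medium = fresh YPD growth medium | signal = luminescent adenylate kinase detection reagent | timing = 4 h at 37 °C static, read 1 h later | dosing = single dose | controls = Clomiphene as positive lysis control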
DENV2 CPE rescue = protects cells from dengue virus 2 cytopathic effect; DENV2-infected cells, cytopathic effect rescue, plate reader; CPE inhibition, % at 9.99 µM; 350,000 compounds, 1.7% hits; AID 651640; in the data active = CPE inhibition above about 20%, passing the limit was not always enough; inconclusive = no clear call, values can overlap the other calls; tested in BHK-21 cells
rRNA inh HTS = selective bacterial rRNA inhibition in E. coli; E. coli WT GFP vs humanized-ribosome RFP mutants, fluorescence, 24 h; hits give low values; DMSO median 0, no signal -100; 350,000 compounds, 1.6% hits; GFP signal change (wild-type ribosome), % (no concentration beside the values); AID 720706;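 active = significant combined selectivity score with lowered wild-type GFP, culture density cut under 30%, mutant RFP and density less affected; inactive = any of these conditions unmet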
E-selectin induc = E-selectin induction on HUVECs; P16581; HUVEC E-selectin immunofluorescence imaging; normalized: neutral wells 0, TNF-alpha wells 100; AID 686992; activation, % at 7.58 µM; 260,000 compounds, 0.37% hits;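 active = mean E-selectin-positive cell signal at least 10% of the positive control, reached in at least 60% of replicates, without over 20% cell loss; inconclusive = no rule given, readout overlaps actives, possibly toxicity-flagged; inactive = the rest, including those meeting only one limit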
Target sequence (P16581 whole entry, looked up): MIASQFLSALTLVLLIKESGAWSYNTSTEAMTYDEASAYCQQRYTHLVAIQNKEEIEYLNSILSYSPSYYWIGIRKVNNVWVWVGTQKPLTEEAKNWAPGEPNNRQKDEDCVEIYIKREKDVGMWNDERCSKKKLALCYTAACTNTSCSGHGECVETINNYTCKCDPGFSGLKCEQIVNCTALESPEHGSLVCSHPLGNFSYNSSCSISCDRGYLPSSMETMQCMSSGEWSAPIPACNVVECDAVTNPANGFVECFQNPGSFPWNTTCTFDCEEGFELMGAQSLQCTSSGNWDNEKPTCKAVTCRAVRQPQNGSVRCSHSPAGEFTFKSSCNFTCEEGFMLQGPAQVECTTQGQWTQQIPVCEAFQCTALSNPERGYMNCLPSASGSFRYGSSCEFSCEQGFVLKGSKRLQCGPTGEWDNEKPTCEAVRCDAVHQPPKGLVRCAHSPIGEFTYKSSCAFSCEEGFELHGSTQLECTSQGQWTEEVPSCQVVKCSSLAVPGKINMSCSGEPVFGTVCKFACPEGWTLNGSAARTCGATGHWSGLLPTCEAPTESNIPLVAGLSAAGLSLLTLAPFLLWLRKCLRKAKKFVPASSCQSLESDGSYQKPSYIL
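System: HUVEC / Compound: single concentration / Signal: immunofluorescence imaging / Read-out: percent E-selectin-positive cells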
miR122 inh = miR-122 inhibition in Huh7 cells. Huh7 miR-122 Renilla luciferase sensor, 48 h; neutral wells = 0, positive control = 100. activation (reporter increase), % at 12.5 µM. 340,000 compounds, 0.3% hits. AID 602342;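 active = mean replicate activation score at least 90 and every replicate individually at or above 90; inconclusive = only one of the two criteria met; inactive = neither criterion met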;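 also: higher luciferase means less miR-122 activity so hits act as miR-122 inhibitors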
Hits are given with their value; - = inactive; ? = inconclusive; . = no result shown; [ ] = another dose, or the depositor's remark. Sampled rows, rich in hits. Any-hit rate of the full collection: about 3.1%.

SMILES | Cneo AK release | DENV2 CPE rescue | rRNA inh HTS | E-selectin induc | miR122 inh
COc1ccccc1CNC(=O)[C@@H](NC(=O)C1CCN(C(=O)[C@@H]2CCCN2C(=O)OC(C)(C)C)CC1)C(C)C | - | 61 | - | . | -
O=C(C[C@@H]1CC[C@H]2[C@@H](COC[C@H](O)CN2C(=O)c2ccncc2)O1)Nc1ccc(-c2ccccc2)cc1 | - | 28 | - | - | -
CO[C@H]1CN(C)C(=O)c2cc(NS(=O)(=O)c3ccc(C)cc3)ccc2OC[C@H](C)N(C)C[C@H]1C | 116 | - | - | - | -
C[C@@H]1CN([C@@H](C)CO)C(=O)c2c(c3ccccc3n2C)-c2ccccc2CO[C@H]1CN(C)Cc1ccncc1 | - | - | - | - | .
C[C@@H]1CN([C@@H](C)CO)C(=O)c2cccc(NC(=O)C3CC3)c2O[C@H]1CN(C)Cc1ccccc1 | - | - | - | 51.8 | -
C[C@H](CO)N1C[C@H](C)[C@H](CN(C)S(C)(=O)=O)Oc2ccc(NC(=O)CCCCCC(=O)Nc3ccccc3N)cc2CC1=O | - | - | - | - | -
CCCC#Cc1ccc([C@H]2[C@@H](CO)N3C(=O)CN(C(=O)Nc4ccccc4)C[C@H]23)cc1 | . | . | - | . | .
CC=Cc1ccc2n(c1=O)C[C@H]1[C@H](CO)[C@@H](C(=O)NCC3CC3)[C@@H]2N1Cc1ccncc1 (mixture of isomers) | - | - | - | - | .
COc1ccc(C(=O)Oc2cc3c4c(c2)C(C)=CC(C)(C)N4C(=O)C3=O)cc1OC | . | . | . | - | -
Cc1ccc(Nc2ncnc3ccccc23)cc1 | - | - | - | . | -
CC(C)Cn1cnc2c(SCc3ccccc3)nc(N)nc21 | - | - | - | - | -
COc1ccc2c3c(n(C)c2c1)[C@H](CO)N(Cc1ccccc1)CC31CCN(S(=O)(=O)c2ccc(C)cc2)CC1 | . | - | - | - | .
CN1C(=O)c2cc(NC(=O)Cc3ccccc3)ccc2OC[C@@H]2O[C@@H](CC(=O)NCC3CC3)CC[C@@H]21 | - | - | - | - | 183[16.7 µM]
CN1c2ccc(-c3ccc(F)cc3)cc2[C@@H]2[C@@H](CCN2S(=O)(=O)c2cccc(F)c2)[C@@H]1CO | - | - | - | - | -
CCn1cc(C(=O)NCc2cccc(C(F)(F)F)c2)c(=O)c2ccc(C)nc21 | - | - | -23 | - | -
Cc1cccc2cc(CN(CCCN(C)C)C(=S)NCCc3ccccc3)c(=O)[nH]c12 | - | - | -17 | - | -
CNC[C@H]1Oc2ccc(NS(=O)(=O)c3ccc(OC)cc3)cc2CC(=O)N([C@@H](C)CO)C[C@@H]1C | - | - | - | 60 | -
S=C(NCCc1ccccc1)N1CCc2ccccc2C1 | . | - | -22 | . | .
O=C(Nc1cccnc1)c1ccc(CSc2ccccc2)cc1 | . | - | - | - | .
Cc1noc(C)c1NC(=O)Nc1ccc2c(c1)CC(=O)N([C@@H](C)CO)C[C@H](C)[C@H](CN(C)Cc1ccc(Oc3ccccc3)cc1)O2 | - | - | - | 399 | -
Cc1cccc(NC(=O)CN2CCN(C(=O)c3cc(C4CC4)nn3-c3ccccc3)CC2)c1C | - | 62 | - | - | -
Cc1ccc2cc(-c3noc(C(C)(C)C)n3)c(=O)[nH]c2c1 | - | . | . | . | 206.0
Cc1ccc(S(=O)(=O)N[C@H]2CC[C@@H](CCNC(=O)C3CC3)O[C@H]2CO)cc1 | - | - | - | - | .
Cc1[nH]c2ccccc2c1/C=C(\C#N)C(=O)NCC1CCCO1 (stereo not drawn) | . | . | -23 | - | .
